ChEMBL document CHEMBL1828552, “Synthesis and studies of novel 2-(4-cyano-3-trifluoromethylphenyl amino)-4-(quinoline-4-yloxy)-6-(piperazinyl/piperidinyl)-s-triazines as potential antimicrobial, antimycobacterial and anticancer agents” (2011)

System: DU-145
Test: Cytotoxicity against […] human DU145 cells after 48 hrs by SRB assay
Type: functional
Conditions: DU-145, 48 h
In short: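 SRB assay in DU-145 cells grown in RPMI 1640 with 10% FBS and 2 mM L-glutamine. Cells were plated and held 24 h before addition of four 10-fold concentrations. After 48 h, cells were TCA-fixed, stained with 0.4% SRB and read at 540 nm. GI50, TGI and LC50 were derived against time-zero and control wells; each value is the mean of three experiments.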

COc1cccc2c1C(=O)c1c(O)c3c(c(O)c1C2=O)C[C@@](O)(C(=O)CO)C[C@@H]3O[C@H]1C[C@H](N)[C@H](O)[C@H](C)O1 [DOXORUBICIN]
GI50: < 0.1 µM
TGI: > 100 µM
